Legend:
[1] = Cytotoxicity against MDCK cells by MTT assay; type: cell-based, Canis lupus familiaris; conditions: dog
[2] = Selective index, ratio of CC50 for MDCK cells to IC50 for Hantaan 76-118; type: toxicity; conditions: dog, read-out: Ratio CC50/IC50
[3] = test system: Orthohantavirus hantanense; test: Antiviral activity against Hantaan 76-118 pseudovirus infected in MDCK cells assessed as reduction in virus replication incubated for 48 hrs by luminescence assay; type: functional, organism-based
[4] = Cytotoxicity against human HEK293T cells measured after 72 hrs by MTT assay; type: cell-based, HEK-293T
Procedure, shortened: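 HEK293T cells were exposed to compounds for 72 h. CC50 was the concentration causing 50% cell death, reported as M ± I95, n = 3.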

[5] = test system: Vesicular stomatitis virus; test: Antiviral activity against pseudotyped recombinant vesicular stomatitis virus delta G Gn-Gc infected HEK293T cells assessed as reduction in virus replication incubated for 48 hrs by luminescence assay; type: functional, organism-based; conditions: HEK-293T
Procedure, shortened: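 Gn-Gc-pseudotyped VSV-ΔG particles were made by transfecting HEK293T cells with a Hantaan 76–118 Gn-Gc plasmid, adding VSV-ΔG-G after 48 h, and harvesting the supernatant 48 h later. Pseudovirus (500,000 RLU) was preincubated with a range of compound concentrations for 1 h, then a HEK293T cell suspension was added. IC50 reported as M ± I95, n = 3.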

[6] = Selective index, ratio of CC50 for HEK293T cells to IC50 for antiviral activity against pseudotyped recombinant vesicular stomatitis virus delta G Gn-Gc infected HEK293T cells; type: toxicity; conditions: human, read-out: Ratio CC50/IC50
Procedure, shortened: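 Selectivity index was calculated as CC50 (HEK293T, 72 h exposure) divided by IC50 against rVSV-ΔG-Gn-Gc pseudovirus in HEK293T cells.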

[7] = test system: Orthohantavirus hantanense; test: Antiviral activity against HTNV strain 76-118 infected african green monkey Vero E6 cells measured after 3 days by plaque-formation assay; type: functional, organism-based; conditions: 76-118, Vero C1008, 72 h
[8] = Orthohantavirus hantanense, 76-118, MDCK, 48 h, read-out: IC50

SMILES: CCCCN1CC23C=CC(C)(O2)C(C(=O)N/N=C2\C[C@H]4CC[C@]2(C)C4(C)C)C3C1=O (mixture of isomers)
- CC50 at 336 h [1]: 246 µM
- selectivity ratio [2]: 9
- IC50 [3, 8]: 26 µM

SMILES: COc1ccc(N2CC34C=CC(C)(O3)C(C(=O)N/N=C3\C(C)(C)[C@H]5CC[C@]3(C)C5)C4C2=O)cc1 (mixture of isomers)
- CC50 at 72 h [4]: 152 µM
- IC50 [5]: 74 µM
- selectivity ratio [6]: 2
- CC50 at 336 h [1]: 292 µM
- selectivity ratio [2]: 9
- IC50 [3, 8]: 30 µM

SMILES: COCCN1CC23C=CC(O2)C(C(=O)N/N=C2\C[C@H]4CC[C@]2(C)C4(C)C)C3C1=O (mixture of isomers)
- CC50 at 72 h [4]: 1030 µM
- IC50 [5]: > 800 µM
- CC50 at 336 h [1]: 250 µM
- IC50 ([3]; mdck): Not Active

SMILES: CC12C=CC3(CN(c4ccccc4)C(=O)C3C1C(=O)N/N=C1\C(C)(C)[C@H]3CC[C@]1(C)C3)O2 (mixture of isomers)
- CC50 at 72 h [4]: 1180 µM
- IC50 [5]: 431 µM
- selectivity ratio [6]: 3
- CC50 at 336 h [1]: 1060 µM
- selectivity ratio [2]: 140
- IC50 [3, 8]: 7.6 µM

SMILES: CC12C=CC3(CN(c4ccccc4)C(=O)C3C1C(=O)N/N=C1\C[C@H]3CC[C@]1(C)C3(C)C)O2 (mixture of isomers)
- CC50 at 72 h [4]: 448 µM
- IC50 [5]: 96 µM
- selectivity ratio [6]: 4
- CC50 at 336 h [1]: 142 µM
- selectivity ratio [2]: 10
- IC50 [3, 8]: 14 µM

SMILES: CSc1nc2[nH]nc([N+](=O)[O-])c(=O)n2n1
- CC50 at 72 h [4]: 1510 µM
- IC50 [5]: 408 µM
- selectivity ratio [6]: 4
- CC50 at 336 h [1]: 368 µM
- selectivity ratio [2]: 26
- IC50 [3, 8]: 14 µM

SMILES: CC(C)N1CC23C=CC(C)(O2)C(C(=O)N/N=C2\C[C@H]4CC[C@]2(C)C4(C)C)C3C1=O (mixture of isomers)
- CC50 at 72 h [4]: > 2500 µM
- IC50 [5]: 468 µM
- selectivity ratio [6]: 5
- CC50 at 336 h [1]: 250 µM
- selectivity ratio [2]: 3
- IC50 [3, 8]: 92 µM

SMILES: CC12C=CC3(CN(c4ccccc4)C(=O)C3C1C(=O)N/N=C1\CC3CCC1C3)O2 (mixture of isomers)
- CC50 at 336 h [1]: 269 µM
- selectivity ratio [2]: 9
- IC50 [3, 8]: 28 µM

SMILES: CC12C=CC3(CN(Cc4ccccc4)C(=O)C3C1C(=O)N/N=C1\C[C@H]3CC[C@]1(C)C3(C)C)O2 (mixture of isomers)
- CC50 at 72 h [4]: 335 µM
- IC50 [5]: 147 µM
- selectivity ratio [6]: 2
- CC50 at 336 h [1]: 245 µM
- selectivity ratio [2]: 7
- IC50 [3, 8]: 33 µM

SMILES: CC12C=CC3(CN(c4ccc(Br)cc4)C(=O)C3C1C(=O)N/N=C1\C[C@H]3CC[C@]1(C)C3(C)C)O2 (mixture of isomers)
- CC50 at 72 h [4]: 175 µM
- IC50 [5]: 120 µM
- CC50 at 336 h [1]: 78 µM
- IC50 ([3]; mdck): Not Active

SMILES: CC12C=CC3(CN(c4ccc(Br)cc4)C(=O)C3C1C(=O)N/N=C1\C(C)(C)[C@H]3CC[C@]1(C)C3)O2 (mixture of isomers)
- CC50 at 72 h [4]: 78 µM
- IC50 [5]: 65 µM
- CC50 at 336 h [1]: 80 µM
- IC50 ([3]; mdck): Not Active

SMILES: COc1ccc(N2CC34C=CC(C)(O3)C(C(=O)N/N=C3\C[C@H]5CC[C@]3(C)C5(C)C)C4C2=O)cc1 (mixture of isomers)
- CC50 at 336 h [1]: 120 µM
- selectivity ratio [2]: 6
- IC50 [3, 8]: 19 µM

SMILES: CCC12C=CC3(CN(c4ccccc4)C(=O)C3C1C(=O)N/N=C1\C(C)(C)[C@H]3CC[C@]1(C)C3)O2 (mixture of isomers)
- CC50 at 336 h [1]: 120 µM
- selectivity ratio [2]: 3
- IC50 [3, 8]: 40 µM

SMILES: CC12C=CC3(CN(CCc4ccccc4)C(=O)C3C1C(=O)N/N=C1\C[C@H]3CC[C@]1(C)C3(C)C)O2 (mixture of isomers)
- CC50 at 72 h [4]: 216 µM
- IC50 [5]: 69 µM
- selectivity ratio [6]: 3
- CC50 at 336 h [1]: 195 µM
- selectivity ratio [2]: 4
- IC50 [3, 8]: 42 µM

SMILES: CC1(C)[C@@H]2CC[C@@]1(C)/C(=N/NC(=O)C1C3C=CC4(CN(Cc5ccccc5)C(=O)C14)O3)C2 (mixture of isomers)
- CC50 at 72 h [4]: 860 µM
- IC50 [5]: 750 µM
- CC50 at 336 h [1]: 250 µM
- IC50 ([3]; mdck): Not Active

SMILES: CCN1CC23C=CC(O2)C(C(=O)N/N=C2\C[C@H]4CC[C@]2(C)C4(C)C)C3C1=O (mixture of isomers)
- CC50 at 72 h [4]: 1070 µM
- IC50 [5]: 790 µM
- CC50 at 336 h [1]: 250 µM
- IC50 ([3]; mdck): Not Active

SMILES: O=c1c2ncn([C@@H]3O[C@H](CO)[C@@H](O)[C@H]3O)c2ncn1-c1cccc(F)c1
- EC50 [7]: 94 µM

SMILES: NC(=O)c1ncn([C@@H]2O[C@H](CO)[C@@H](O)[C@H]2O)n1 [RIBAVIRIN]
- CC50 at 336 h [1]: 20 µM
- IC50 ([3]; mdck): Not Active

SMILES: CC1(C)[C@@H]2CC[C@@]1(C)/C(=N/NC(=O)C1C3OC4(CN(c5ccccc5)C(=O)C14)C1OC31)C2 (mixture of isomers)
- CC50 at 72 h [4]: 1040 µM
- IC50 [5]: 195 µM
- selectivity ratio [6]: 5
- CC50 at 336 h [1]: 195 µM
- selectivity ratio [2]: 5
- IC50 [3, 8]: 37 µM

SMILES: CC1(C)[C@@H]2CC[C@@]1(C)/C(=N/NC(=O)c1cccc3c1C(=O)N(Cc1ccccc1)C3)C2
- CC50 at 336 h [1]: > 300 µM
- IC50 ([3]; mdck): Not Active

SMILES: CC1(C)[C@@H]2CC[C@@]1(C)/C(=N/NC(=O)c1ccccc1)C2
- CC50 at 72 h [4]: 1100 µM
- IC50 [5]: 780 µM
- CC50 at 336 h [1]: > 150 µM
- IC50 ([3]; mdck): Not Active

SMILES: CC12CCC3(CN(c4ccccc4)C(=O)C3C1C(=O)N/N=C1\C[C@H]3CC[C@]1(C)C3(C)C)O2 (mixture of isomers)
- CC50 at 72 h [4]: 1450 µM
- IC50 [5]: 375 µM
- selectivity ratio [6]: 3
- CC50 at 336 h [1]: 130 µM
- selectivity ratio [2]: 6
- IC50 [3, 8]: 20 µM
